Experimental data reported in ChEMBL document CHEMBL4371064, “Erythrofordins D and E, two new cassaine-type diterpenes from Erythrophleum suaveolens” (2019).

What was measured:
Assay type in all cases: functional
Malme-3M = experiment: Growth inhibition of human MALME-3M cells incubated for 48 hrs by sulforhodamine B assay
How it was run: (§1)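 Run in the NCI-60 human tumour cell line panel with dose-response testing. GI50 was determined for each cell line from its dose-response data.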

M14 = experiment: Growth inhibition of human M14 cells incubated for 48 hrs by sulforhodamine B assay; conditions: M14, 48 h; how it was run: as §1
SF-295 = experiment: Growth inhibition of human SF295 cells incubated for 48 hrs by sulforhodamine B assay; conditions: SF-295, 48 h; how it was run: as §1
OVCAR-3 = experiment: Growth inhibition of human OVCAR3 cells incubated for 48 hrs by sulforhodamine B assay; conditions: OVCAR-3, 48 h; how it was run: as §1
SF-268 = experiment: Growth inhibition of human SF268 cells incubated for 48 hrs by sulforhodamine B assay; conditions: SF-268, 48 h; how it was run: as §1
A549 = experiment: Growth inhibition of human A549/ATCC cells incubated for 48 hrs by sulforhodamine B assay; conditions: A549, 48 h; how it was run: as §1
SNB-75 = experiment: Growth inhibition of human SNB75 cells incubated for 48 hrs by sulforhodamine B assay; conditions: SNB-75, 48 h; how it was run: as §1
CAKI-1 = experiment: Growth inhibition of human Caki1 cells incubated for 48 hrs by sulforhodamine B assay; conditions: CAKI-1, 48 h; how it was run: as §1
COLO 205 = experiment: Growth inhibition of human COLO205 cells incubated for 48 hrs by sulforhodamine B assay; conditions: COLO 205, 48 h; how it was run: as §1
NCI-H226 = experiment: Growth inhibition of human NCI-H226 cells incubated for 48 hrs by sulforhodamine B assay; conditions: NCI-H226, 48 h; how it was run: as §1
BT-549 = experiment: Growth inhibition of human BT549 cells incubated for 48 hrs by sulforhodamine B assay; conditions: BT-549, 48 h; how it was run: as §1
MCF7 = experiment: Growth inhibition of human MCF7 cells incubated for 48 hrs by sulforhodamine B assay; conditions: MCF7, 48 h; how it was run: as §1
MOLT-4 = experiment: Growth inhibition of human MOLT4 cells incubated for 48 hrs by sulforhodamine B assay; conditions: MOLT-4, 48 h; how it was run: as §1
SF-539 = experiment: Growth inhibition of human SF539 cells incubated for 48 hrs by sulforhodamine B assay; conditions: SF-539, 48 h; how it was run: as §1
NCI-H322M = experiment: Growth inhibition of human NCI-H322M cells incubated for 48 hrs by sulforhodamine B assay; how it was run: as §1
EKVX = experiment: Growth inhibition of human EKVX cells incubated for 48 hrs by sulforhodamine B assay; how it was run: as §1
SK-MEL-2 = experiment: Growth inhibition of human SK-MEL-2 cells incubated for 48 hrs by sulforhodamine B assay; conditions: SK-MEL-2, 48 h; how it was run: as §1
HCT-116 = experiment: Growth inhibition of human HCT116 cells incubated for 48 hrs by sulforhodamine B assay; conditions: HCT-116, 48 h; how it was run: as §1
NCI-H23 = experiment: Growth inhibition of human NCI-H23 cells incubated for 48 hrs by sulforhodamine B assay; conditions: NCI-H23, 48 h; how it was run: as §1
HOP-92 = experiment: Growth inhibition of human HOP92 cells incubated for 48 hrs by sulforhodamine B assay; conditions: HOP-92, 48 h; how it was run: as §1
OVCAR-5 = experiment: Growth inhibition of human OVCAR5 cells incubated for 48 hrs by sulforhodamine B assay; conditions: OVCAR-5, 48 h; how it was run: as §1
SW-620 = experiment: Growth inhibition of human SW620 cells incubated for 48 hrs by sulforhodamine B assay; conditions: SW-620, 48 h
How it was run: (§2)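 Tested in the NCI 60-human-tumour-cell-line screen using the five-dose format. GI₅₀ was derived from each cell line's dose-response. TGI and LC₅₀ were derived from the same dose-response data.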

HL-60(TB) = experiment: Growth inhibition of human HL-60(TB) cells incubated for 48 hrs by sulforhodamine B assay; conditions: HL-60, 48 h
How it was run: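 Run within the NCI-60 human tumour cell line panel as a dose-response screen. For each cell line the readouts are GI50, TGI and LC50. Per-line log values also feed a mean-graph analysis, in which the arithmetic mean of the log values across all lines is subtracted from each line's log value.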

SK-OV-3 = experiment: Growth inhibition of human SKOV3 cells incubated for 48 hrs by sulforhodamine B assay; conditions: SK-OV-3, 48 h; how it was run: as §1
Hs-578T = experiment: Growth inhibition of human Hs578T cells incubated for 48 hrs by sulforhodamine B assay; how it was run: as §1
NCI/ADR-RES = experiment: Growth inhibition of human NCI/ADR-RES cells incubated for 48 hrs by sulforhodamine B assay; how it was run: as §1
LOX IMVI = experiment: Growth inhibition of human LOXIMVI cells incubated for 48 hrs by sulforhodamine B assay; how it was run: as §1
HCT-15 = experiment: Growth inhibition of human HCT15 cells incubated for 48 hrs by sulforhodamine B assay; conditions: HCT-15, 48 h; how it was run: as §1
HT-29 = experiment: Growth inhibition of human HT-29 cells incubated for 48 hrs by sulforhodamine B assay; conditions: HT-29, 48 h; how it was run: as §1
U-251 = experiment: Growth inhibition of human U251 cells incubated for 48 hrs by sulforhodamine B assay; conditions: U-251, 48 h; how it was run: as §2
[1] = read-out: pLC50 (the source's name) (converted)

`COC(=O)/C=C1\CC[C@H]2[C@@H](CC(=O)[C@H]3C(C)(C)[C@@H](O)CC[C@]23C)[C@H]1C` was tested, and the GI50 (Malme-3M) was 1.48 µM, the LC50 (Malme-3M) was 24.5 µM and the TGI (Malme-3M; read-out: pTGI (converted)) was 7.08 µM. The GI50 (M14) was 10 µM, the LC50 (M14) was > 34.7 µM and the TGI (M14; read-out: pTGI (converted)) was > 34.7 µM. The GI50 (SF-295) was 1.45 µM, the LC50 (SF-295) was > 34.7 µM and the TGI (SF-295; read-out: pTGI (converted)) was 7.59 µM. For the same compound, the GI50 (OVCAR-3) was 1.32 µM, the LC50 (OVCAR-3) was 21.4 µM and the TGI (OVCAR-3; read-out: pTGI (converted)) was 4.9 µM. The GI50 (SF-268) was 1.17 µM, the LC50 (SF-268) was 14.5 µM and the TGI (SF-268; read-out: pTGI (converted)) was 4.47 µM. For the same compound, the GI50 (A549) was 0.603 µM, the LC50 (A549) was 2.09 µM and the TGI (A549; read-out: pTGI (converted)) was 1.12 µM. It also gave a GI50 (SNB-75) of 1.1 µM, an LC50 (concentration killing 50% of cells) (SNB-75) of 23.4 µM and a TGI (SNB-75; read-out: pTGI (converted)) of 6.46 µM. The GI50 (CAKI-1) was 1.38 µM, the LC50 (CAKI-1) was > 34.7 µM and the TGI (CAKI-1; read-out: pTGI (converted)) was 6.76 µM. For the same compound, the GI50 (COLO 205) was 10.5 µM, the LC50 (COLO 205) was > 34.7 µM and the TGI (COLO 205; read-out: pTGI (converted)) was > 34.7 µM. It also gave a GI50 (NCI-H226) of 4.79 µM, an LC50 (NCI-H226) of 25.1 µM and a TGI (NCI-H226; read-out: pTGI (converted)) of 11 µM. The GI50 (BT-549) was 1.26 µM, the LC50 (BT-549) was > 34.7 µM and the TGI (BT-549; read-out: pTGI (converted)) was 5.5 µM. For the same compound, the GI50 (MCF7) was 1.62 µM, the CC50 (MCF7; [1]) was > 34.7 µM and the TGI (MCF7; read-out: pTGI) was > 34.7 µM. The GI50 (MOLT-4) was 0.813 µM, the LC50 (MOLT-4) was > 34.7 µM and the TGI (MOLT-4; read-out: pTGI (converted)) was 2.14 µM. It also gave a GI50 (SF-539) of 1.35 µM, an LC50 (SF-539) of 16.2 µM and a TGI (SF-539; read-out: pTGI (converted)) of 5.5 µM. The GI50 (NCI-H322M) was 1.35 µM, the LC50 (NCI-H322M) was > 34.7 µM and the TGI (NCI-H322M; read-out: pTGI (converted)) was 9.55 µM. The GI50 (EKVX) was 0.871 µM, the LC50 (EKVX) was 11 µM and the TGI (EKVX; read-out: pTGI (converted)) was 2.69 µM. The GI50 (SK-MEL-2) was 7.41 µM, the LC50 (concentration killing 50% of cells) (SK-MEL-2) was > 34.7 µM and the TGI (SK-MEL-2; read-out: pTGI (converted)) was 28.8 µM. The GI50 (HCT-116) was 1.41 µM, the LC50 (HCT-116) was > 34.7 µM and the TGI (HCT-116; read-out: pTGI (converted)) was 6.31 µM. The GI50 (NCI-H23) was 1.23 µM, the LC50 (NCI-H23) was > 34.7 µM and the TGI (NCI-H23; read-out: pTGI (converted)) was 7.76 µM. For the same compound, the GI50 (HOP-92) was 5.75 µM, the LC50 (HOP-92) was > 34.7 µM and the TGI (HOP-92; read-out: pTGI (converted)) was 23.4 µM. For the same compound, the GI50 (OVCAR-5) was 5.89 µM, the LC50 (OVCAR-5) was > 34.7 µM and the TGI (OVCAR-5; read-out: pTGI (converted)) was 17.4 µM. For the same compound, the GI50 (SW-620) was 1.74 µM, the LC50 (SW-620) was > 34.7 µM and the TGI (SW-620; read-out: pTGI (converted)) was 10 µM. For the same compound, the GI50 (HL-60(TB)) was 5.37 µM, the LC50 (HL-60(TB)) was > 34.7 µM and the TGI (HL-60(TB); read-out: pTGI (converted)) was 21.4 µM. For the same compound, the GI50 (SK-OV-3) was 8.51 µM, the LC50 (SK-OV-3) was > 34.7 µM and the TGI (SK-OV-3; read-out: pTGI (converted)) was 22.9 µM. The GI50 (Hs-578T) was 0.955 µM, the LC50 (Hs-578T) was > 34.7 µM and the TGI (Hs-578T; read-out: pTGI (converted)) was 3.39 µM. For the same compound, the GI50 (NCI/ADR-RES) was 1.2 µM, the CC50 (NCI/ADR-RES; [1]) was > 34.7 µM and the TGI (NCI/ADR-RES; read-out: pTGI (converted)) was 6.61 µM. The GI50 (LOX IMVI) was 2 µM, the LC50 (LOX IMVI) was > 34.7 µM and the TGI (LOX IMVI; read-out: pTGI (converted)) was 9.55 µM. The GI50 (HCT-15) was 4.07 µM, the LC50 (HCT-15) was 30.2 µM and the TGI (HCT-15; read-out: pTGI (converted)) was 11 µM. The GI50 (HT-29) was 2.24 µM, the CC50 (HT-29; [1]) was > 34.7 µM and the TGI (HT-29; read-out: pTGI (converted)) was 10.7 µM. It also gave a GI50 (U-251) of 1.7 µM, an LC50 (U-251) of 19.5 µM and a TGI (U-251; read-out: pTGI (converted)) of 6.76 µM.
